Publication PMC6939458 (Cancer cell, 2019)

Key:
[1] = tested on: MYC-dependent cancer cells; test: Cell viability, MYC-dependent cancer cells; type: cell-based; details: MycCaP, LNCaP, PC3, MV4–11, HL-60, P493–6, SK-N-B2; 5 days
How it was run: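 Cells were seeded at 1000 to 5000 per well in 96-well plates, depending on cell type. Viable cells were counted, or MTS absorbance was read at 490 nm, 2 to 7 days after treatment. MycCaP, PC3, LNCaP and P493–6 were grown in RPMI1640, SK-N-BE(2) in F12 and MV411 in IMDM, each with 10% heat-inactivated FBS and 1% penicillin-streptomycin.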

[2] = tested on: 468 kinases, including GSK3β; test: KINOMEscan kinome screen; type: binding; details: 6 μM
MYC/MAX interaction = MYC/MAX interaction (Homo sapiens, UniProt P01106); test: Co-immunoprecipitation and proximity ligation assay in PC3 cells; type: cell-based; details: 6 μM
MYC/MAX interaction, sequence (P01106 16-454): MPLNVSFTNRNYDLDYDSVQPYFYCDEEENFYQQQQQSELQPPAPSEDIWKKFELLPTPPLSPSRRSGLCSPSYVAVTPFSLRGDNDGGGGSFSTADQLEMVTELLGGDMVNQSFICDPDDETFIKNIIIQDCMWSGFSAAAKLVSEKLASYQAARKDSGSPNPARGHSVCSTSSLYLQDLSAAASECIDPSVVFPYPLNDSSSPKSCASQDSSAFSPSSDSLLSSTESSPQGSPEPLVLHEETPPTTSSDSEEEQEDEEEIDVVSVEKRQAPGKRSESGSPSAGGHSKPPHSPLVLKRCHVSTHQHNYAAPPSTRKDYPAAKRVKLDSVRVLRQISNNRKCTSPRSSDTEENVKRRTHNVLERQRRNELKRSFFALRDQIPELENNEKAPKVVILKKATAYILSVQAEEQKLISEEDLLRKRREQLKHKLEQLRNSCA
How it was run: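 For PLA, PC3 or PC3 T58A cells were grown in chamber slides and treated for 1 to 2 hr, then fixed in 4% PFA and permeabilised with 0.5% Triton-X. PLA signals per cell were counted by image analysis. For co-IP, cells were lysed in 20 mM Tris-HCl pH 8.0, 100 mM NaCl, 1 mM EDTA and 0.5% NP-40. Pellets were enzymatically sheared for 90 min at 4 °C and precipitates were analysed by western blot.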

γ-H2AX = γ-H2AX staining; type: cell-based, human; details: 10 μM, 24-hour treatment
How it was run: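 PC3 cells were fixed in 4% PFA and permeabilised with 0.5% Triton-X. They were then stained with anti-phospho-histone H2A.X (Ser139) antibody at 1:1000.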

MYC/MAX/DNA complex = MYC/MAX/DNA complex (Homo sapiens, UniProt P01106); test: EMSA, MYC/MAX/DNA complex formation; type: biochemical
MYC/MAX/DNA complex, sequence (P01106 368-454, one chain of several): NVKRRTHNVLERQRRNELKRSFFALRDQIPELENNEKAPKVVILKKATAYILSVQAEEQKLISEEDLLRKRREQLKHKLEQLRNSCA

MYC = MYC (Homo sapiens, UniProt P01106); test: Cellular thermal shift assay; type: cell-based
MYC, sequence (P01106 16-454): as the sequence (P01106 16-454) above
How it was run: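 PC3 cells (70–80% confluent; also PC3 stably expressing Flag-MYCT58A, puromycin 1.5 μg/ml selected) treated with test compound or DMSO for 30 min. Cells washed, resuspended in PBS with protease/phosphatase inhibitors plus the same compound dose, split into 7–10 aliquots (~1 million cells each), heated 2 min at graded temperatures, then 3 min room temperature. Lysates boiled 5 min at 90 °C; MYC quantified by Western blot densitometry to build melt curves.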

MYC353–439 = MYC353–439 (Homo sapiens, UniProt P01106); test: Fluorescence polarization competition assay against 10074-G5; type: binding
MYC353–439, sequence (P01106 368-454): as the sequence (P01106 368-454, one chain of several) above

Cn1nc(C(F)(F)F)cc1-c1ccc(OCc2ccc(Cl)cc2)c(-c2cc(C(F)(F)F)cc(C(F)(F)F)c2)c1O [Compound 361, 6-((4-chlorobenzyl)oxy)-3-(1-methyl-3-(trifluoromethyl)-1H-pyrazol-5-yl)-3’,5’-bis(trifluoromethyl)-[1,1’-biphenyl]-2-ol]
IC50s, cell viability [1]: low micromolar | kinome screen result [2]: negative | MYCT58A/MAX interactions (PLA) (MYC/MAX interaction; MYCT58A-expressing PC3 cells): disrupted | MYC/MAX interaction by co-IP and PLA (MYC/MAX interaction; PC3 cells, 1 hr): disruption of the MYC/MAX interaction | induction of γ-H2AX (γ-H2AX): did not observe induction | disruption of MYC/MAX/DNA complex formation (MYC/MAX/DNA complex; EMSA): impaired | activity in vitro (MYC/MAX/DNA complex; EMSA and cell viability assays): active | interaction with MYCT58A by CETSA (MYC; 6 μM, MYCT58A-expressing PC3 cells): can interact | thermal stability of MYC protein (CETSA) (MYC; PC3 cells, 30 min, 361 4–10 μM, G5 15–60 μM, 360 6 μM): significant thermal destabilization | Kd (MYC353–439): 3.2 µM
